# ChEMBL document CHEMBL1141258, “Prismatomerin, a new iridoid from Prismatomeris tetrandra. Structure elucidation, determination of absolute configuration, and cytotoxicity” (J Nat Prod, 2007)
# The source made the active and inactive calls. The calls are words filed in the database; no cut-off is given here.
# Columns and labels:
# [1] = system: SW-620; experiment: Growth inhibition of human SW620 cells after 48 hrs by SRB assay; format: functional; conditions: SW-620, 48 h
# Method in brief: (§1)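 NCI 60 human tumour cell line in vitro anticancer screen, run at NCI. Compound tested at a minimum of five concentrations in 10-fold dilutions per cell line.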
# [2] = system: UACC-257; experiment: Growth inhibition of human UACC257 cells after 48 hrs by SRB assay; format: functional; conditions: UACC-257, 48 h; method in brief: as §1
# [3] = system: LOX IMVI; experiment: Growth inhibition of human LOXIMVI cells after 48 hrs by SRB assay; format: functional
# Method in brief: (§2)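 Run at NCI in the 60-human-tumor-cell-line anticancer screen. Each compound was tested at a minimum of five concentrations at 10-fold dilutions.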
# [4] = system: SK-MEL-5; experiment: Growth inhibition of human SKMEL5 cells after 48 hrs by SRB assay; format: functional; method in brief: as §2
# [5] = system: 786-0; experiment: Growth inhibition of human 786-0 cells after 48 hrs by SRB assay; format: functional; conditions: 786-0, 48 h; method in brief: as §2
# [6] = system: BT-549; experiment: Growth inhibition of human BT549 cells after 48 hrs by SRB assay; format: functional; method in brief: as §2
# [7] = system: T47D; experiment: Growth inhibition of human T47D cells after 48 hrs by SRB assay; format: functional; method in brief: as §1
# [8] = system: SNB-75; experiment: Growth inhibition of human SNB75 cells after 48 hrs by SRB assay; format: functional; method in brief: as §1
# [9] = system: PC-3; experiment: Growth inhibition of human PC3 cells after 48 hrs by SRB assay; format: functional; conditions: PC-3, 48 h; method in brief: as §1
# [10] = system: SW480; experiment: Antiproliferative activity against human SW480 cells after 5 days by MTT assay; conditions: SW480, 120 h
# [11] = system: HT-29; experiment: Growth inhibition of human HT29 cells after 48 hrs by SRB assay; format: functional; conditions: HT-29, 48 h; method in brief: as §1
# [12] = system: A549; experiment: Growth inhibition of human A549 cells after 48 hrs by SRB assay; format: functional; conditions: A549, 48 h; method in brief: as §2
# [13] = system: Malme-3M; experiment: Growth inhibition of human MALME-3M cells after 48 hrs by SRB assay; format: functional; method in brief: as §1
# [14] = system: DU-145; experiment: Growth inhibition of human DU145 cells after 48 hrs by SRB assay; format: functional; method in brief: as §2
# [15] = system: UACC-62; experiment: Growth inhibition of human UACC62 cells after 48 hrs by SRB assay; format: functional; conditions: UACC-62, 48 h; method in brief: as §1
# [16] = system: SK-OV-3; experiment: Growth inhibition of human SK-OV3 cells after 48 hrs by SRB assay; format: functional; conditions: SK-OV-3, 48 h; method in brief: as §2
# [17] = system: HCT-116; experiment: Growth inhibition of human HCT116 cells after 48 hrs by SRB assay; format: functional; method in brief: as §2
# [18] = system: NCI-H23; experiment: Growth inhibition of human NCIH23 cells after 48 hrs by SRB assay; format: functional; conditions: NCI-H23, 48 h; method in brief: as §1
# [19] = system: NCI-H226; experiment: Growth inhibition of human NCIH226 cells after 48 hrs by SRB assay; format: functional; conditions: NCI-H226, 48 h; method in brief: as §2
# [20] = (§3) Growth inhibition of human […] cells after 48 hrs by SRB assay; format: functional; method in brief: as §2
# [21] = system: MDA-MB235; experiment: as §3; format: functional; method in brief: as §2
# [22] = system: A498; experiment: Growth inhibition of human A498 cells after 48 hrs by SRB assay; format: functional; conditions: A498, 48 h; method in brief: as §2
# [23] = system: HCT-15; experiment: Growth inhibition of human HCT15 cells after 48 hrs by SRB assay; format: functional; conditions: HCT-15, 48 h; method in brief: as §2
# [24] = system: ACHN; experiment: Growth inhibition of human ACHN cells after 48 hrs by SRB assay; format: functional; method in brief: as §1
# [25] = system: U-251; experiment: Growth inhibition of human U251 cells after 48 hrs by SRB assay; format: functional; conditions: U-251, 48 h; method in brief: as §2
# [26] = system: NCI-H460; experiment: Growth inhibition of human NCI-H460 cells after 48 hrs by SRB assay; format: functional; conditions: NCI-H460, 48 h; method in brief: as §1
# [27] = system: SF-268; experiment: Growth inhibition of human SF268 cells after 48 hrs by SRB assay; format: functional; conditions: SF-268, 48 h; method in brief: as §2
# [28] = system: RXF 393; experiment: Growth inhibition of human RFX393 cells after 48 hrs by SRB assay; format: functional; conditions: RXF 393, 48 h; method in brief: as §2
# [29] = system: OVCAR-8; experiment: Growth inhibition of human OVACAR8 cells after 48 hrs by SRB assay; format: functional; conditions: OVCAR-8, 48 h; method in brief: as §2
# [30] = system: SK-MEL-2; experiment: Growth inhibition of human SK-MEL2 cells after 48 hrs by SRB assay; format: functional; method in brief: as §2
# [31] = system: MDA-MB-231; experiment: Growth inhibition of human MDA-MB-231 cells after 48 hrs by SRB assay; format: functional; conditions: MDA-MB-231, 48 h; method in brief: as §1
# [32] = system: EKVX; experiment: Growth inhibition of human EKVX cells after 48 hrs by SRB assay; format: functional; method in brief: as §1
# [33] = system: SK-MEL-28; experiment: Growth inhibition of human SK-MEL28 cells after 48 hrs by SRB assay; format: functional; conditions: SK-MEL-28, 48 h; method in brief: as §1
# [34] = system: SF-295; experiment: Growth inhibition of human SF295 cells after 48 hrs by SRB assay; format: functional; method in brief: as §2
# [35] = system: HL-60; experiment: Growth inhibition of human HL60 cells after 48 hrs by SRB assay; format: functional; conditions: HL-60, 48 h; method in brief: as §1
# [36] = system: NCI/ADR-RES; experiment: Growth inhibition of human NCI/ADR-RES cells after 48 hrs by SRB assay; format: functional; method in brief: as §1
# [37] = system: SN12C; experiment: Growth inhibition of human SN12C cells after 48 hrs by SRB assay; format: functional; method in brief: as §2
# [38] = Growth inhibition of human OVACAR3 cells after 48 hrs by SRB assay; format: functional; conditions: OVACAR3, 48 h; method in brief: as §2
# [39] = read-out: Log LC50 (the source's name) (converted)
structure (smiles),measurement,setting,value
COC(=O)C1=CO[C@@H]2O[C@H]3/C(=C\c4ccc(O)cc4)C(=O)O[C@]34C=C[C@H]1[C@H]24 [PRISMATOMERIN],GI50,[1],< 0.01 µM
same,CC50,[1]; [39],> 100 µM
same,GI50,[2],0.145 µM
same,CC50,[2]; [39],10 µM
same,GI50,[3],0.0209 µM
same,CC50,[3]; [39],0.708 µM
same,TGI,[3]; read-out: Log TGI (converted),0.24 µM
same,Activity,[4],inactive
same,GI50,"[4]; SK-MEL-5, 48 h",< 0.01 µM
same,TGI,"[4]; SK-MEL-5, 48 h, read-out: Log TGI (converted)",0.186 µM
same,GI50,[5],0.0195 µM
same,CC50,[5]; [39],0.55 µM
same,TGI,[5]; read-out: Log TGI (converted),0.195 µM
same,Activity,[6],inactive
same,GI50,"[6]; BT-549, 48 h",0.151 µM
same,GI50,[7],0.38 µM
same,CC50,[7]; [39],3.89 µM
same,Activity,[8],inactive
same,CC50,"[8]; SNB-75, 48 h, read-out: Log LC50 (the source's name) (converted)",> 100 µM
same,GI50,[9],0.17 µM
same,CC50,[9]; [39],3.02 µM
same,IC50,[10],0.06 µM
same,GI50,[11],0.107 µM
same,CC50,[11]; [39],> 100 µM
same,GI50,[12],0.295 µM
same,CC50,[12]; [39],> 100 µM
same,TGI,[12]; read-out: Log TGI (converted),0.832 µM
same,GI50,[13],0.135 µM
same,CC50,[13]; [39],4.68 µM
same,Activity,[14],inactive
same,GI50,"[14]; DU-145, 48 h",0.115 µM
same,GI50,[15],0.437 µM
same,CC50,[15]; [39],0.575 µM
same,GI50,[16],0.912 µM
same,CC50,[16]; [39],> 100 µM
same,TGI,[16]; read-out: Log TGI (converted),3.16 µM
same,Activity,[17],inactive
same,GI50,"[17]; HCT-116, 48 h",< 0.01 µM
same,TGI,"[17]; HCT-116, 48 h, read-out: Log TGI (converted)",0.1 µM
same,GI50,[18],0.186 µM
same,CC50,[18]; [39],0.933 µM
same,GI50,[19],0.174 µM
same,CC50,[19]; [39],22.9 µM
same,TGI,[19]; read-out: Log TGI (converted),0.479 µM
same,GI50,[20],0.2 µM
same,Activity,[21],inactive
same,GI50,[22],0.234 µM
same,CC50,[22]; [39],0.871 µM
same,TGI,[22]; read-out: Log TGI (converted),0.457 µM
same,GI50,[23],0.162 µM
same,CC50,[23]; [39],3.8 µM
same,TGI,[23]; read-out: Log TGI (converted),0.575 µM
same,GI50,[24],< 0.01 µM
same,CC50,[24]; [39],2.09 µM
same,GI50,[25],0.295 µM
same,CC50,[25]; [39],60.3 µM
same,TGI,[25]; read-out: Log TGI (converted),0.955 µM
same,GI50,[26],0.24 µM
same,CC50,[26]; [39],> 100 µM
same,GI50,[27],0.263 µM
same,CC50,[27]; [39],63.1 µM
same,TGI,[27]; read-out: Log TGI (converted),0.759 µM
same,GI50,[28],< 0.01 µM
same,CC50,[28]; [39],0.661 µM
same,TGI,[28]; read-out: Log TGI (converted),0.162 µM
same,GI50,[29],0.174 µM
same,CC50,[29]; [39],2.24 µM
same,TGI,[29]; read-out: Log TGI (converted),0.501 µM
same,Activity,[30],inactive
same,GI50,"[30]; SK-MEL-2, 48 h",0.166 µM
same,GI50,[31],0.162 µM
same,CC50,[31]; [39],0.851 µM
same,GI50,[32],0.355 µM
same,CC50,[32]; [39],40.7 µM
same,GI50,[33],0.316 µM
same,CC50,[33]; [39],> 100 µM
same,Activity,[34],inactive
same,GI50,"[34]; SF-295, 48 h",0.589 µM
same,GI50,[35],< 0.01 µM
same,CC50,[35]; [39],> 100 µM
same,GI50,[36],0.17 µM
same,CC50,[36]; [39],17.4 µM
same,GI50,[37],0.174 µM
same,CC50,[37]; [39],0.813 µM
same,TGI,[37]; read-out: Log TGI (converted),0.38 µM
same,GI50,[38],0.49 µM
same,CC50,[38]; [39],1.7 µM
same,TGI,[38]; read-out: Log TGI (converted),0.562 µM
